Screening results deposited in PubChem BioAssay by Broad Institute.
Cneo AK release: causes C. neoformans cell lysis. adenylate kinase release luminescence, 4 h; normalised: neutral wells 0, clomiphene wells 100. actives 0.2% (n = 360,000). lysis activity, % at 15 µM;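 active = mean lysis activity across replicates of at least 80%, whatever share of replicates individually reach that level; inactive = mean lysis activity below 80%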
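Assay system: Cryptococcus neoformans yeast cells / Dosing: single-point compound dose / Timing: 4 h at 37 °C static, read 1 h later / Measured by: luminescence of released adenylate kinase using an AK detection reagent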
PglD inh: blocks C. jejuni PglD acetyltransferase activity; purified PglD enzyme, DTNB colorimetric CoA detection; inhibition, % at 12.5 µM; actives 0.098% (n = 360,000); in the data active = inhibition above about 16%, passing the limit was not always enough
Ecoli rRNA inh: inhibits bacterial ribosomal RNA function over humanized ribosomes; actives 1.6% (n = 350,000); E. coli WT GFP vs humanized-ribosome RFP mutants, fluorescence, 24 h; stronger effect = lower value; DMSO median 0, no signal -100; GFP signal change (wild-type ribosome), % (test concentration not listed);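 active = significant combined selectivity score with lowered wild-type GFP, culture density cut under 30%, mutant RFP and density less affected; inactive = any of these conditions unmet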
RAD52 inh: RAD52 (human) annealing inhibition; P43351; recombinant RAD52 DNA annealing, FRET fluorescence; inhibition, % at 18.7 µM; actives 0.46% (n = 360,000); AID 651710;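 active = every replicate showing at least 50% inhibition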
RAD54 branch: inhibitors of human RAD54 branch migration; RAD54 Holliday junction branch migration, FAM/BHQ fluorescence; actives 0.14% (n = 360,000); Q92698; inhibition, % at 10.4 µM;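 active = mean normalized replicate activity at least 40 and at least half of replicates scoring 40 or more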;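 note: 0% = median of neutral control wells and 100% = median of positive control wells; inhibitors cause a drop in the FAM fluorescence signal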
Target sequence (Q92698 whole entry, looked up): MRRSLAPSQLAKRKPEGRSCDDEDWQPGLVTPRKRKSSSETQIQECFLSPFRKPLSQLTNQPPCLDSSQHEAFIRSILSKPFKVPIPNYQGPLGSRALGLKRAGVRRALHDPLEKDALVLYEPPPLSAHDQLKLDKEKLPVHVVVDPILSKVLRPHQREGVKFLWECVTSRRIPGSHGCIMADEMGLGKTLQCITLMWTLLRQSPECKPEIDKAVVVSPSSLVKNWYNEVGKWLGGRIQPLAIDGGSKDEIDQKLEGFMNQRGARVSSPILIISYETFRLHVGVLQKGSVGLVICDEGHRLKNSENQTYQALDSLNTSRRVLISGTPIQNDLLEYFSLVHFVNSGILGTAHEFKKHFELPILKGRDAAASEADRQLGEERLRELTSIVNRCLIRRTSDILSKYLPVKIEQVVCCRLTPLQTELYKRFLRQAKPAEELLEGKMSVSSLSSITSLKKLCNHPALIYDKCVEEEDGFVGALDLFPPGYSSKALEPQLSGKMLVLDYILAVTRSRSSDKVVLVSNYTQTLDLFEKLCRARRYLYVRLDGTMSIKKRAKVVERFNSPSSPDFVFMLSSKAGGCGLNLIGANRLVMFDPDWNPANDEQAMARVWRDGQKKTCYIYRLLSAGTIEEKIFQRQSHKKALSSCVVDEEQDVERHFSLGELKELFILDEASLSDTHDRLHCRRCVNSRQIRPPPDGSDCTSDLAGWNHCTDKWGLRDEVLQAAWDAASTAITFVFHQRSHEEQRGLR
The depositor's hits bear a star; · = not tested or not shown. A selection: hits, their analogues and other compounds. The true share with any hit is near 1.9%.

SMILES	Cneo AK release	PglD inh	Ecoli rRNA inh	RAD52 inh	RAD54 branch
CC(NC1CCCCC1)C(=O)NN=C(c1ccccc1)c1ccccc1 (configuration not stated)	·	·	-25*	1	·
COc1cc(/C=C/C(=O)NCCc2ccc(S(N)(=O)=O)cc2)ccc1OCC#N	·	·	-26*	-15	·
O=C(Nc1ccc(Cl)cc1)N1C[C@H]2[C@@H](c3ccccc31)[C@H](CO)N2C(=O)c1ccccn1	-1	0	-19*	-6	6
O=C(NCCc1ccccc1)[C@@H]1[C@@H](CO)[C@@H]2Cn3c(cccc3=O)[C@H]1N2C(=O)C1CCC1	102*	-1	2	20	2
CC(=O)N(C)C[C@@H]1Oc2cc(-c3cccc(C#N)c3)ccc2S(=O)(=O)N([C@H](C)CO)C[C@@H]1C	3	1	-6	15	-4
Nc1nc(N)nc(-c2ccc([N+](=O)[O-])o2)n1	·	·	-5.3*	-17	·
CC(C)C(=O)N1CCN(c2nc3ccc(Cl)cc3s2)CC1	8	-4	-35*	1	1
Cc1nn(-c2ccccc2)c(Cl)c1/C=N/NC(=O)OC(C)(C)C	0	-1	-20*	-10	-7
Cc1nn(-c2ccccc2)c(Cl)c1/C=N/NC(=O)c1ccco1	-4	0	·	·	6
CNC[C@H]1Oc2ccc(NC(=O)Nc3ccc4c(c3)OCO4)cc2C(=O)N([C@@H](C)CO)C[C@H]1C	-1	-4	2	-3	0
CCc1ccc(Nc2cnn(C34CC5CC(CC(CC(=O)O)(C5)C3)C4)c(=O)c2Cl)cc1	3	-1	-27*	-10	7
C=CCn1c(-c2cc3c(s2)CCC(CC)C3)n[nH]c1=S (configuration not stated)	·	·	-38*	-17	·
COc1ccccc1CNC(=O)C[C@H]1C[C@H]2c3cc(NC(=O)c4cccnc4)ccc3O[C@H]2[C@@H](CO)O1	-2	-2	4	9	-7
COc1cccc(NC(=O)COc2cccc3c2CCNC3=O)c1	0	5	10	-1	-8
Cc1ccc(S(=O)(=O)Nc2ccc3c(c2)CC(=O)N([C@H](C)CO)C[C@H](C)[C@@H](CN(C)Cc2ccc(-c4ccccc4)cc2)O3)cc1	-3	-2	0	67*	3
O=C(N[C@H]1CC[C@H](CCNC(=O)C2CCOCC2)O[C@H]1CO)c1ccccn1	5	-1	3	3	6
COc1ccc(Nc2nc3cc(-c4ccsc4)sc3c(=O)n2C)cc1OC	-11	-3	-21*	-2	-10
CC(C)NC(=O)Nc1ccc2c(c1)CC(=O)N([C@@H](C)CO)C[C@@H](C)[C@@H](CN(C)Cc1ccc(Oc3ccccc3)cc1)O2	109*	6	-3	-7	-11
O=C(Nc1ccccc1)Nc1nc(-c2ccccc2)cs1	·	·	5	-12	·
CCN1[C@H](C(=O)NC2CCCC2)[C@@H](CO)[C@@H]2Cn3c(ccc(-c4ccccc4F)c3=O)[C@@H]21	-3	0	-10	4	-8
COc1ccc(NC(=O)Nc2ccc3c(c2)C(=O)N([C@@H](C)CO)C[C@@H](C)[C@@H](CN(C)Cc2ccccc2)OCCCC[C@@H](C)O3)cc1	-1	-1	1	53*	0
C[C@H]1CN([C@@H](C)CO)C(=O)Cc2cc(NC(=O)CCCN(C)C)ccc2O[C@@H]1CN(C)S(=O)(=O)c1ccccc1	-5	0	6	-1	5
C[C@@H]1CN([C@@H](C)CO)C(=O)c2cc(-c3ccc(C#N)cc3)cnc2O[C@H]1CN(C)C(=O)CC1CC1	1	0	0	-19	7
CCOC(=O)N(C)C[C@H]1OCc2ccccc2-c2ccccc2C(=O)N([C@H](C)CO)C[C@H]1C	·	·	-1	·	·
